pIC50: −log10 of the molar value. ≈ marks a conversion by molar mass, not a printed value. Calls of active or inactive are those of the source. The rule behind the calls is not given here.
How the values were obtained:
Mycobacterium kansasii [1] = test: Antimycobacterial activity against Mycobacterium kansasii 6509/96 after 14 days; assay type: functional; conditions: 6509/96, 336 h
In short: (§1)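 Microdilution in Šula's semisynthetic medium; compounds in DMSO at 32–0.03 µM. Inoculum from 1.0 McFarland suspension diluted 10-4. […] Isoniazid and rifampicin as reference drugs.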

[2] = system: Mycobacterium tuberculosis; test: Antimycobacterial activity against Mycobacterium tuberculosis H37Rv CNCTC My 331/88 after 14 days; assay type: functional; conditions: H37Rv CNCTC My 331/88, 336 h
In short: (§2)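 M. tuberculosis strains (H37Rv and clinical MDR/XDR isolates) tested by microdilution in Šula's semisynthetic medium. Compounds were dissolved in DMSO and tested at 32 to 0.03 µM in twofold steps. Inoculum was a 1.0 McFarland suspension diluted 10-3. Plates were incubated at 37 °C and read at 14 and 21 days.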

[3] = system: Mycobacterium tuberculosis; test: Antimycobacterial activity against Mycobacterium tuberculosis H37Rv CNCTC My 331/88 after 21 days; assay type: functional; conditions: H37Rv CNCTC My 331/88, 504 h; in short: as §2
[4] = Cytotoxicity against human HepG2 cells assessed as cell viability at 30 uM after 48 hrs by CellTiter 96 aqueous one solution assay relative to control; assay type: cell-based; conditions: read-out: Activity
In short: (§3)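 HepG2 (DMEM, 10% FBS, 1 mM pyruvate) or A431 (DMEM, 10% FBS) seeded 10,000 cells/well, 24 h at 37 °C, 5% CO2, then 30 µM compound for 48 h. MTS reagent 60 min, absorbance 490 nm, background subtracted; 0.1% DMSO vehicle = 100%, 10% SDS = 0% viability.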

Mycobacterium kansasii [5] = test: Antimycobacterial activity against Mycobacterium kansasii 6509/96 after 7 days; assay type: functional; conditions: 6509/96, 168 h; in short: as §1
Mycobacterium kansasii [6] = test: Antimycobacterial activity against Mycobacterium kansasii 6509/96 after 21 days; assay type: functional; conditions: 6509/96, 504 h; in short: as §1
A-431 = test: Cytotoxicity against human A431 cells assessed as reduction in cell viability after 48 hrs by CellTiter 96 aqueous one solution assay; assay type: cell-based; conditions: A-431, 48 h
Mycobacterium kansasii [7] = test: Antimycobacterial activity against Mycobacterium kansasii CNCTC My 235/80 after 7 days; assay type: functional; conditions: CNCTC My 235/80, 168 h; in short: as §1
Candida albicans = test: Antifungal activity against Candida albicans ATCC 24433 CCM 8320 measured after 24 to 48 hrs by alamar blue dye based broth microdilution assay; assay type: functional, organism-based
Mycobacterium avium [8] = test: Antimycobacterial activity against Mycobacterium avium CNCTC My 330/88 after 14 days; assay type: functional; conditions: CNCTC My 330/88, 336 h
In short: (§4)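 M. avium was tested by microdilution in Šula's semisynthetic medium, with compounds dissolved in DMSO and serially diluted from 1000 down to 1. Inoculum was a 1.0 McFarland suspension diluted 10-5. Plates were incubated at 37 °C and read at 14 and 21 days. […] Isoniazid and rifampicin served as standards.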

[9] = Cytotoxicity against human A431 cells assessed as cell viability at 30 uM after 48 hrs by CellTiter 96 aqueous one solution assay relative to control; assay type: cell-based, A-431; conditions: read-out: Activity; in short: as §3
Mycobacterium avium [10] = test: Antimycobacterial activity against Mycobacterium avium CNCTC My 330/88 after 21 days; assay type: functional; conditions: CNCTC My 330/88, 504 h; in short: as §4
HepG2 = test: Cytotoxicity against human HepG2 cells assessed as reduction in cell viability after 48 hrs by CellTiter 96 aqueous one solution assay; assay type: cell-based; conditions: HepG2, 48 h
Mycobacterium kansasii [11] = test: Antimycobacterial activity against Mycobacterium kansasii CNCTC My 235/80 after 14 days; assay type: functional; conditions: CNCTC My 235/80, 336 h; in short: as §1
Mycobacterium kansasii [12] = test: Antimycobacterial activity against Mycobacterium kansasii CNCTC My 235/80 after 21 days; assay type: functional; conditions: CNCTC My 235/80, 504 h; in short: as §1
Staphylococcus aureus = test: Antibacterial activity against Staphylococcus aureus subsp. aureus ATCC 29213 CCM 4223 measured after 24 to 48 hrs by alamar blue dye based broth microdilution assay; assay type: functional, organism-based

CSc1nnc(-c2cc([N+](=O)[O-])cc([N+](=O)[O-])c2)n1Cc1ccccc1
MIC99 (Mycobacterium kansasii [1]): 8 µM (≈ 2.97 µg/mL) | MIC99 [2]: 0.5 µM (≈ 0.186 µg/mL) | MIC99 [3]: 1 µM (≈ 0.371 µg/mL) | viability at 48 h, 30 µM [4]: 93% | MIC99 (Mycobacterium kansasii [5]): 4 µM (≈ 1.49 µg/mL) | MIC99 (Mycobacterium kansasii [6]): 8 µM (≈ 2.97 µg/mL) | pIC50 (A-431): < 4.52 | MIC99 (Mycobacterium kansasii [7]): 2 µM (≈ 0.743 µg/mL) | Activity (Candida albicans): Active | MIC99 (Mycobacterium avium [8]): 500 µM (≈ 186 µg/mL) | viability at 48 h, 30 µM [9]: 83% | MIC99 (Mycobacterium avium [10]): 500 µM (≈ 186 µg/mL) | pIC50 (HepG2): < 4.52 | MIC99 (Mycobacterium kansasii [11]): 4 µM (≈ 1.49 µg/mL) | MIC99 (Mycobacterium kansasii [12]): 4 µM (≈ 1.49 µg/mL) | Activity (Staphylococcus aureus): Active

Source: ChEMBL document CHEMBL4373711, “Development of 3,5-Dinitrophenyl-Containing 1,2,4-Triazoles and Their Trifluoromethyl Analogues as Highly Efficient Antitubercular Agents Inhibiting Decaprenylphosphoryl-β-d-ribofuranose 2'-Oxidase” (J Med Chem, 2019)
